Experimental data collected from several papers.
Target: Mitogen-activated protein kinase 1 (MAPK1, Homo sapiens, UniProt P28482)

SMILES | read-out | action | technique | concentration | endpoint | value
C#Cc1cc(-c2cc(Nc3nc(N[C@@H](C)c4ccc(F)cn4)ncc3Cl)n[nH]2)ccc1C=O | enzyme activity | inhibitor | – | 0.2 µM | inhibition | 10.4%
CCCCC(=O)Nc1ccc(-c2ccc3ncn(CCC)c(=O)c3c2)cn1 | binding | – | competition with immobilised ligand | 0.5 µM | remaining binding | 89%
COc1ccc2oc(-c3ccc4nc(N)oc4c3)c/c(=N\c3ccccc3NC(=O)CCN)c2c1 | binding | – | – | 1 µM | remaining binding | 97%
C=CC(=O)N1CCC([C@@H]2CCNc3c(C(N)=O)c(-c4ccc(Oc5ccccc5)cc4)nn32)CC1 | enzyme activity | inhibitor | – | 1 µM | inhibition | 10%
C[C@H]1CC[C@H](n2c3cnccc3c3cnc(Nc4ccc5c(n4)CCN(C(=O)CO)C5)nc32)CC1 | cell-free assay | – | – | 1 µM | remaining signal | 100%
Cc1cc(O)c(-c2ccc([C@@H](C)CN(C)C)cc2)c2c1[nH]c(=O)c1sccc12 | enzyme activity | inhibitor | – | 0.1 µM | inhibition | 6.8%
COc1ccc2[nH]c3c4[nH]c5ccc(OC)cc5c4c4c(c3c2c1)C(=O)NC4=O | binding | – | – | 1 µM | remaining binding | 76%
CC#CC(=O)N1CCC[C@H]1c1nc(-c2ccc(C(=O)Nc3ccccn3)cc2)c2c(N)nccn12 | enzyme activity | inhibitor | – | 1 µM | inhibition | 3%
O=C1C=C(Nc2ccc(OCc3cn(Cc4ccccc4)nn3)cc2)C(=O)c2ccccc21 | enzyme activity | inhibitor | radiometric | 10 µM | inhibition | 18%
